Assay results gathered from unrelated publications.
Each line is one published result; the experiments were not run side by side.
Target: Tyrosine-protein kinase CSK (CSK, Homo sapiens, UniProt P41240)

Compound | effect on | method | concentration | remaining binding [%]
O=C(NCCCN1CCOCC1)c1ccc(Nc2nccc(-c3cc4ccccc4s3)n2)cc1 | binding | competition with immobilised ligand | 1 µM | 90
COc1ccc2c(c1)O[C@@H](c1ccc(OC)c(OC)c1)C[C@H]2NC(=O)C1(c2ccc3c(c2)OC(F)(F)O3)CC1 | cell-free assay | competition with immobilised ligand | 1 µM | 87
CN(C)c1ncc(F)c(-c2cnn3ncccc23)n1 | binding |  | 1 µM | 98
Cc1cnc(Nc2ccc(C(=O)N3CCC(N4CCCC4)CC3)cc2)nc1-c1cc2ccccc2s1 | binding | competition with immobilised ligand | 1 µM | 62
CC1CCCN1c1nccc(-c2cnn3ncccc23)n1 (stereo not drawn) | binding |  | 1 µM | 100
O=C(NCC1CCOCC1)c1n[nH]cc1NC(=O)c1c(F)cccc1F | binding | competition with immobilised ligand | 1 µM | 98
COc1ncc2cc3ccccc3nc2c1C#N | cell-free assay | competition with immobilised ligand | 5 µM | 100
O=C(c1ccc(Nc2nccc(-c3cc4ccccc4s3)n2)cc1)N1CCC(N2CCCC2)CC1 | binding | competition with immobilised ligand | 1 µM | 100
Cc1ccc(-n2nc(C(C)(C)C)cc2NC(=O)Nc2ccc(-n3c(N)c(C(N)=O)c4nc5ccc(NCCCN)cc5nc43)cc2)cc1 | cell-free assay | competition with immobilised ligand | 1 µM | 0.65
Nc1ncc2c(n1)-c1c([nH]c3ccc(C#CC4CC4)cc13)CCCC2 | binding | competition with immobilised ligand | 1 µM | 96
Nc1c(C(=O)NCc2ccc(C(=O)NCCCC3CCCCC3)cc2)cnn1-c1ccccc1 | cell-free assay | competition with immobilised ligand | 0.1 µM | 100
N[C@@H]1CCN(c2nccc(-c3cnn4ncccc34)n2)C1 | binding |  | 1 µM | 94
CN1CCN(c2cnc3c(C4CCN(C(=O)c5ccc(OC(F)(F)F)cc5N)CC4)ncnc3c2)CC1 | cell-free assay | competition with immobilised ligand | 1 µM | 100
COc1ccnn2ncc(-c3ccnc(N(C)C)n3)c12 | binding |  | 1 µM | 96
CNC(=O)[C@@H]1CC[C@@H](n2c(-c3ccc4cnccc4c3)nc3ccc(C(=O)NCc4cccc(C(N)=O)c4)cc32)C1 | binding | competition with immobilised ligand | 1 µM | 100
CC(=O)C1=C(C)N(c2cccc(C(F)(F)F)c2)C(=O)N[C@@H]1c1ccc(C#N)nc1 | cell-free assay | competition with immobilised ligand | 1 µM | 90
CCN1CCN(Cc2ccc(C(=O)Nc3ccc(C)c(Oc4ccc5c(c4)CC(=O)N5)c3)cc2C(F)(F)F)CC1 | binding | competition with immobilised ligand | 1 µM | 100
C[C@H](NC(=O)c1cnc2n1[C@](C)(Cc1ccc(C#N)cc1)C(=O)N2c1cc(Cl)c(F)c(Cl)c1)C(=O)NC1(c2ccccn2)CC1 | cell-free assay | competition with immobilised ligand | 1 µM | 100
Cc1cnn2ncc(-c3ccnc(N(C)C)n3)c2c1 | binding |  | 1 µM | 99
N#Cc1ccc(Nc2ccc3[nH]c(=O)[nH]c3c2)c(Cl)c1 | cell-free assay | competition with immobilised ligand | 1 µM | 89
C[C@@H]1CCN(c2nccc(-c3cnn4ncccc34)n2)C1 | binding |  | 1 µM | 89
